Data taken from ChEMBL document CHEMBL2057119, “Small molecules that protect against β-amyloid-induced cytotoxicity by inhibiting aggregation of β-amyloid” (Bioorg Med Chem, 2012).
Activity calls are given as the source filed them.

Assays:
[1] = Cytotoxicity against mouse HT22 cells assessed as viability at 10 uM after 18 hrs by MTT assay; assay type: cell-based, HT-22; settings: read-out: Activity
How it was run: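 HT22 murine hippocampal cells were grown in DMEM with 10% FBS at 37 °C, 5% CO2, and plated at 5×10^3 cells/well. They were switched to plain DMEM and serum-starved for 1 h before exposure to compound at 10 µM for 18 h. MTT solution (5 mg/mL) was added for 4 h at 37 °C. Cells were solubilized in 50% DMF/10% SDS (pH 4.7) for 18 h, absorbance was read at 570/630 nm, and % cytotoxicity was calculated.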

[2] = target: T1, Amyloid-beta precursor protein (Homo sapiens, UniProt P05067); experiment: Inhibition of amyloid beta (1 to 42) fibril formation at 10 uM after 1 hr by ThT spectrofluorometric analysis
T1 sequence (P05067 whole entry): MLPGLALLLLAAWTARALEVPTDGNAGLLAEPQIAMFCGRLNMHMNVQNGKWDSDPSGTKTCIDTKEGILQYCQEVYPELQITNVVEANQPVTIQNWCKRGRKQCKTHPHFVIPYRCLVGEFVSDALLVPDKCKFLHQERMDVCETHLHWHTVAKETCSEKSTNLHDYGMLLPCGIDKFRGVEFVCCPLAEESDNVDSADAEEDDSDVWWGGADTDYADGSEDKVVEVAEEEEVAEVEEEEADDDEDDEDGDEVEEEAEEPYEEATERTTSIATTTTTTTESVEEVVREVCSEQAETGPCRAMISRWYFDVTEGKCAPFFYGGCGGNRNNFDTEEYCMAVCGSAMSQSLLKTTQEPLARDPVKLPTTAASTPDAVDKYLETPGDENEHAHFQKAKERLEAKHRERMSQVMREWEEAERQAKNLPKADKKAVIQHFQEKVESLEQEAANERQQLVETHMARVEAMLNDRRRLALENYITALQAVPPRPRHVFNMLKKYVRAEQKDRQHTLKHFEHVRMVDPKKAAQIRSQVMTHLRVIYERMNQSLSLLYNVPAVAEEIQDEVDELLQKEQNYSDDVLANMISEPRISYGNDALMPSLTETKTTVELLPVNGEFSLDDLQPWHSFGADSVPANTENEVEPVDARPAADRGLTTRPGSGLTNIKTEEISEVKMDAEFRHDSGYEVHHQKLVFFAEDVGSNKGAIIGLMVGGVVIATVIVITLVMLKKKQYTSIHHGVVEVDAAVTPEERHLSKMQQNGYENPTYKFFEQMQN
How it was run: (§1)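 ThT diluted to 5 µM in 50 mM glycine buffer was then added. After 10 s of shaking, fluorescence was read at excitation 450 nm and emission 480 nm, as a measure of fibril formation.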

[3] = target: T1, Amyloid-beta precursor protein; experiment: Inhibition of amyloid beta (1 to 42) fibril formation after 1 hr by ThT spectrofluorometric analysis; how it was run: as §1
[4] = tested on: Mus musculus; experiment: Antialzheimer activity in ICR mouse assessed as reduction in amyloid beta (1 to 42)-induced spontaneous memory loss at 100 mg/kg, po measured after 2 days by Y-maze test; assay type: functional; parameters: scale not given: the % may be the effect or the level left
How it was run: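 Aβ(1–42) at 10 nM in PBS (from a 250 µM DMSO stock) was aggregated at 37 °C for 6 days, then injected ICV (50 µL, 2.4 mm depth at bregma) into male ICR mice. Compound was given at 100 mg/kg po once daily, and the Y-maze test was on day 2. Each mouse explored a three-arm maze freely for 8 min. An entry counted when all four limbs were in an arm; spontaneous alternation was scored as three consecutive different-arm entries. n = 10, mean ± SEM.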

[5] = tested on: Mus musculus; experiment: Antialzheimer activity in amyloid beta (1 to 42)-challenged ICR mouse assessed as decrease in escape latency at 100 mg/kg, po measured after 7 days by water maze test; assay type: functional, organism-based; parameters: dose 100 mg/kg
How it was run: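 Male ICR mice were injected ICV with 50 µL of pre-aggregated Aβ(1–42) at 10 nM. Compound was then supplied for 7 days in pellet feed, each pellet containing 3 mg. Water maze training ran on days 3–7, and escape latency was recorded across training sessions. n = 10, mean ± SEM.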

[6] = target: T1, Amyloid-beta precursor protein; experiment: Inhibition of amyloid beta (25 to 35)-induced cell death in mouse HT22 cells at 10 uM after 18 hrs by MTT assay; assay type: cell-based; settings: HT-22, values are per cent of control
How it was run: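 HT22 cells were plated at 5×10^3 cells/well, serum-starved in plain DMEM for 1 h, and pretreated with compound for 1 h. Aβ(25–35) was prepared as a 10 mM DMSO stock, diluted 10-fold in PBS, and aggregated for 1 h at room temperature. It was then added at a final 25 µM, and cells were incubated for 18 h. Viability was measured by MTT (4 h), then solubilization in DMF/SDS and absorbance at 570/630 nm.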

[7] = tested on: Mus musculus; experiment: Antialzheimer activity in ICR mouse assessed as reduction in amyloid beta (1 to 42)-induced spontaneous memory loss at 100 mg/kg, po measured after 2 days by object recognition task relative to control; assay type: functional
How it was run: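 Male ICR mice received ICV pre-aggregated Aβ(1–42) at 10 nM (50 µL, 2.4 mm depth at bregma), then compound at 100 mg/kg po once daily. Object recognition ran on days 2–3. Exploration was counted as the nose directed at an object within 2 cm and/or touching it, and objects were cleaned to avoid olfactory cues. Preference index = exploration time for new object / total exploration time. n = 10, mean ± SEM.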

[8] = target: T1, Amyloid-beta precursor protein; experiment: Inhibition of amyloid beta (1 to 42) aggregation at 2 uM after 2 hrs by SDS-PAGE and PICUP technique
How it was run: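 Aβ(1–42) was monomerized in HFIP (0.5 mM), dried, and redissolved in DMSO. It was incubated at 25 µM final in PBS (pH 7.3) with compound at 2 µM final for 2 h at 37 °C. Samples were photo-cross-linked (PICUP) with ammonium persulfate and Ru(bpy)3Cl2 using three 1 s irradiations, quenched, and boiled. Products were resolved on a 10–20% tris-tricine gel and silver-stained.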

[9] = tested on: Mus musculus; experiment: Antialzheimer activity in ICR mouse assessed as increase in amyloid beta (1 to 42)-induced step-through latency at 100 mg/kg, po measured after 3 days by passive avoidance test; assay type: functional
How it was run: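 Male ICR mice got 50 µL of pre-aggregated Aβ(1–42) by ICV injection at 2.4 mm depth at bregma. The peptide was a 250 µM DMSO stock diluted in PBS to 10 nM and aggregated at 37 °C for 4 days. Oral compound was given at 100 mg/kg once daily, with testing on days 3–4. Training used a 0.25 mA, 3 s shock; step-through latency into the dark compartment was measured 24 h later. n = 10, mean ± SEM, t-test.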

[10] = tested on: Mus musculus; experiment: Antialzheimer activity in po dosed ICR mouse assessed as reduction in amyloid beta (1 to 42)-induced spontaneous memory loss measured after 2 days by object recognition task relative to control; assay type: functional, organism-based
How it was run: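 ICV pre-aggregated Aβ(1–42) (10 nM, 50 µL) was given to male ICR mice, followed by once-daily oral doses in the 50–200 mg/kg series. The object recognition task ran on days 2–3. Exploration was defined as nose within 2 cm of and/or touching an object. Preference index = new-object exploration time / total exploration time. n = 10, mean ± SEM, t-test.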

[11] = tested on: Mus musculus; experiment: Antialzheimer activity in po dosed ICR mouse assessed as increase in amyloid beta (1 to 42)-induced step-through latency measured after 3 days by passive avoidance test; assay type: functional, organism-based
How it was run: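 Male ICR mice received 50 µL of 10 nM Aβ(1–42) ICV at 2.4 mm depth at bregma, after pre-aggregation at 37 °C for 4 days. Oral doses were varied over 50–200 mg/kg, given once daily. Passive avoidance ran on days 3–4 with a 0.25 mA, 3 s training shock. Step-through latency to enter the dark compartment was recorded 24 h after training. n = 10, mean ± SEM, t-test.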

[12] = tested on: Mus musculus; experiment: Antialzheimer activity in po dosed ICR mouse assessed as reduction in amyloid beta (1 to 42)-induced spontaneous memory loss measured after 2 days by Y-maze test; assay type: functional, organism-based
How it was run: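 Male ICR mice were injected ICV with 50 µL of Aβ(1–42) (10 nM, aggregated at 37 °C for 6 days). Various oral doses in the 50–200 mg/kg range followed, once daily. On day 2, each mouse moved freely in a three-arm Y-maze for 8 min. An arm entry required all four limbs inside, and spontaneous alternation was derived from the entry sequence. n = 10, mean ± SEM, t-test.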

[13] = target: T1, Amyloid-beta precursor protein; experiment: Viability of cells treated with amyloid beta (25 to 35) in mouse HT22 cells at 25 uM after 18 hrs by MTT assay; settings: HT-22

Molecule | viability at 18 h, 10 µM [1] [%] | inhibition [2] [%] | also measured
COc1cc(/C=C/c2cc(/C=C/c3ccc(O)c(OC)c3)nc(SC)n2)ccc1O | 79 | 67.6 | 
CSc1nc(/C=C/c2ccc(O)cc2)cc(/C=C/c2ccc(O)cc2)n1 | 65.3 | 67.4 | 
CSc1nc(/C=C/c2cccc(O)c2)cc(/C=C/c2cccc(O)c2)n1 | 43.7 |  | 
CN(C)c1ccc(/C=C/c2cccc(/C=C/c3ccc(N(C)C)c(O)c3)c2)cc1O | 101 | 56 | 
COc1nc(/C=C/c2cccc(O)c2)cc(/C=C/c2cccc(O)c2)n1 | 45.9 |  | 
COc1nc(/C=C/c2ccc(O)c(OC)c2)cc(/C=C/c2ccc(O)c(OC)c2)n1 | 75.2 | 68 | 
COc1cc(/C=C/c2cccc(/C=C/c3ccc(O)c(OC)c3)c2)ccc1O | 74.8 | 71.5 | 
COc1ccc(/C=C/c2cc(/C=C/c3ccc(OC)c(O)c3)nc(SC)n2)cc1O | 78.8 | 75.2 | 
CSc1nc(/C=C/c2ccc(O)c(N(C)C)c2)cc(/C=C/c2ccc(O)c(N(C)C)c2)n1 | 77.3 | 78.6 | 
CN(C)c1ccc(/C=C/c2cc(O)cc(/C=C/c3ccc(N(C)C)c(O)c3)c2)cc1O | 64.4 | 83.3 | IC50 [3]: 3300 nM
COc1cc(/C=C/c2cc(O)cc(/C=C/c3ccc(O)c(OC)c3)c2)ccc1O | 80.9 | 79 | 
C(=C\c1cccc(/C=C/c2ccccc2)c1)/c1ccccc1 |  | 19.8 | 
CN(C)c1cc(/C=C/c2cc(/C=C/c3ccc(O)c(N(C)C)c3)ncn2)ccc1O | 146 | 83.5 | Activity [4]: 67%; Activity [5]: Active; viability, % of control [6]: 85.3%; IC50 [3]: 3700 nM; Activity [7]: inactive; inhibition [8]: Active; Time [9]: 118 s
COc1ccc(/C=C/c2cc(/C=C/c3ccc(OC)c(O)c3)ncn2)cc1O | 136 | 80.9 | Activity [10]: Dose-dependent effect; Activity [4]: 72%; Activity [11]: Dose-dependent effect; Activity [5]: Active; Activity [12]: Dose-dependent effect; viability, % of control [6]: 91.8%; IC50 [3]: 2100 nM; Activity [7]: 7%; inhibition [8]: Active; Time [9]: 144 s
CSc1nc(/C=C/c2ccc(N(C)C)c(O)c2)cc(/C=C/c2ccc(N(C)C)c(O)c2)n1 | 85.3 | 88.8 | IC50 [3]: 1100 nM
Oc1ccc(/C=C/c2cc(O)cc(/C=C/c3ccc(O)cc3)c2)cc1 | 37.4 | 80.7 | IC50 [3]: 1600 nM
Oc1ccc(/C=C/c2cc(/C=C/c3ccc(O)cc3)ncn2)cc1 | 104 | 64.3 | 
CN(C)c1cc(/C=C/c2cc(O)cc(/C=C/c3ccc(O)c(N(C)C)c3)c2)ccc1O | 66 | 74.2 | 

Molecule | viability at 18 h, 10 µM [1] [%] | inhibition [2] [%] | also measured
CN(C)c1cc(/C=C/c2cccc(/C=C/c3ccc(O)c(N(C)C)c3)c2)ccc1O | 95.7 | 63.9 | 
CN(C)c1ccc(/C=C/c2cc(/C=C/c3ccc(N(C)C)c(O)c3)ncn2)cc1O | 133 | 93.7 | Activity [4]: 67%; Activity [5]: Active; viability, % of control [6]: 76.6%; IC50 [3]: 3400 nM; Activity [7]: 7%; inhibition [8]: Active; Time [9]: 118 s
Oc1cccc(/C=C/c2cc(/C=C/c3cccc(O)c3)ncn2)c1 | 142 | 14.1 | 
COc1nc(/C=C/c2ccc(OC)c(O)c2)cc(/C=C/c2ccc(OC)c(O)c2)n1 | 98.4 | 55 | 
COc1nc(/C=C/c2ccccc2)cc(/C=C/c2ccccc2)n1 |  | 18.8 | 
Oc1cccc(/C=C/c2cc(O)cc(/C=C/c3cccc(O)c3)c2)c1 | 59.2 | 7.1 | 
COc1ccc(/C=C/c2cc(O)cc(/C=C/c3ccc(OC)c(O)c3)c2)cc1O | 73.5 | 84.5 | IC50 [3]: 1600 nM
H-GSNKGAIIGLC-OH |  |  | viability [13]: 56%
Oc1ccc(/C=C/c2cccc(/C=C/c3ccc(O)cc3)c2)cc1 | 102 | 58.4 | 
Oc1cc(/C=C/c2ccccc2)cc(/C=C/c2ccccc2)c1 |  | 19.8 | 
COc1nc(/C=C/c2ccc(O)cc2)cc(/C=C/c2ccc(O)cc2)n1 | 101 | 67.4 | 
COc1cc(/C=C/c2cc(/C=C/c3ccc(O)c(OC)c3)ncn2)ccc1O | 216 | 79.3 | Activity [4]: 67%; Activity [5]: Active; viability, % of control [6]: 103%; IC50 [3]: 3200 nM; Activity [7]: 13%; inhibition [8]: Active; Time [9]: 118 s
C(=C\c1cc(/C=C/c2ccccc2)ncn1)/c1ccccc1 |  | 47.4 | 
COc1ccc(/C=C/c2cccc(/C=C/c3ccc(OC)c(O)c3)c2)cc1O | 69.5 | 67.9 | 
COc1nc(/C=C/c2ccc(N(C)C)c(O)c2)cc(/C=C/c2ccc(N(C)C)c(O)c2)n1 | 101 | 90.4 | viability, % of control [6]: 67.4%; IC50 [3]: 800 nM
Oc1cccc(/C=C/c2cccc(/C=C/c3cccc(O)c3)c2)c1 | 47 |  | 
CSc1nc(/C=C/c2ccccc2)cc(/C=C/c2ccccc2)n1 |  | 11.6 | 
COc1nc(/C=C/c2ccc(O)c(N(C)C)c2)cc(/C=C/c2ccc(O)c(N(C)C)c2)n1 | 96.6 | 74.1 | viability, % of control [6]: 59%
